Experimental data from BindingDB's records for doi:10.1021/acs.jmedchem.8b00139 (University Park Nottingham, 2018).

Target: P2Y purinoceptor 2 (Homo sapiens, UniProt P41231)
Experiment: Displacement of (E)-2-((5-(7-Chloro-2-((3-((2-(6-(3-(5,5-difluoro-7,9-dimethyl-5H-5-lambda4,6-lambda4-dipyrrolo[1,2-c:2,1-f ][1,3,2]diazaborinin-3-yl)-propanamido)hexanamido)ethyl)amino)-3-oxopropyl)amino)-4Hbenzo[5,6]cyclohepta[1,2-d]thiazol-4-yl)-2-oxo-4-thioxo-3,4-dihydropyrimidin-1(2H)-yl)methyl)-N-(1H-tetrazol-5-yl)thiazole-4-carboxamide from human N-terminal NLuc-tagged P2Y2R expressed in human 1321N1 cells incubated for 1 hr by furimazine-based NanoBRET assay
Outline: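 Competition binding in 1321N1 cells expressing N-terminal NanoLuc-hP2Y2R. The fluorescent tracer was used at 1 µM (or the bodipy A tracer at 100 nM) against increasing concentrations of unlabeled ligand. After furimazine addition the BRET signal was read and pKi estimated; mean ± SEM of separate experiments.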

P2Y purinoceptor 2, sequence (P41231 whole entry): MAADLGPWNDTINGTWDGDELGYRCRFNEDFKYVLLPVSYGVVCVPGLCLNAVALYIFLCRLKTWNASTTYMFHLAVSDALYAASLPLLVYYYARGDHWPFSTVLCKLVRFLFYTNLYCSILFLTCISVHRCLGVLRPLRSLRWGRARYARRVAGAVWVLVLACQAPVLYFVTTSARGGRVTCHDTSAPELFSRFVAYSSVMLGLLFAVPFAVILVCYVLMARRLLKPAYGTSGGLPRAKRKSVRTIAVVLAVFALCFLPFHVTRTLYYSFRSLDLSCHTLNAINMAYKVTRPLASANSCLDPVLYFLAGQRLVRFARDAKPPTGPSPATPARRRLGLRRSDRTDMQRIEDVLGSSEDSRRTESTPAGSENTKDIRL

Row | Ki | SMILES
1 | 5.25 µM | CCOCCNc1nc2c(s1)C=Cc1cc(Cl)ccc1[C@@H]2c1cn(C)c(=O)[nH]c1=S
2 | 0.275 µM | CCOCCNc1nc2c(s1)C=Cc1cc(Cl)ccc1[C@H]2c1cn(C)c(=O)[nH]c1=S
